The sample as a whole holds a higher share of hits than the screen did.
CHOP inhibitor = inhibitors of CHOP promoter induction, primary screen, cell-based, unfolded protein response, luciferase reporter | CHO-K1 CHOP-promoter luciferase, tunicamycin-induced, 15-18 h | inhibition, % at 10 µM | 220,000 compounds, 3.8% hits;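 active = compounds that reduced the stress-induced luciferase reporter signal by more than about 70% of percent inhibition, limit read from the data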;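 note: 0% = tunicamycin plus vehicle and 100% = wells without tunicamycin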
UPR XBP1 act = activators of adaptive XBP1 UPR arm, primary screen, cell-based, CHO-XBP1 luciferase reporter, luminescence, uHTS. 330,000 compounds, 0.33% hits. IRE1-XBP1 UPR activation; percent of tunicamycin response, DMSO as zero. activation, % at 20 µM;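 active = versus positive control, 20 µM dose yields 30% or more activation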;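 note: 100% = tunicamycin at 10 µg/mL and 0% = DMSO only wells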
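Material: CHO cell line with stable XBP1 luciferase reporter; buffer or medium: F12 medium containing 10% fetal bovine serum; compound: single point, 20 µM final compound, 1% DMSO; incubation: 6 h treatment, 37 °C; measured by: glow luminescence from Steady-Glo reagent; evaluation: activation, % of tunicamycin; control set: tunicamycin high, DMSO low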
Lmaj promast = Leishmania major promastigote growth inhibition, primary screen; Leishmania major promastigotes, resazurin fluorescence viability; inhibition, % at 10 µM; 200,000 compounds, 9% hits; in the data active = inhibition above about 50%;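 note: promastigotes grown with compound for 44 hours at 28 °C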
Dynein cargo inh = inhibitors of GR-EGFP nuclear translocation, primary screen, dynein cargo transport inhibitor project, imaging, high-content, 3617.4 mouse cells. test concentration mostly 20 µM; stimulated with dexamethasone, 1 µM; hits give low values. z-score, hits read low. 220,000 compounds, 0.47% hits. AID 1381, 2008;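 active = plate z-score of nuclear minus cytoplasmic receptor signal below a set negative limit, without overly bright fluorescence or cell loss, cut at about -3.5 in these data, passing the limit was not always enough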;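 note: z-score of nuclear minus cytoplasmic ring GR-EGFP intensity difference per well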
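Schedule: 48 h induction, then 1 h compound, then 30 min agonist, 37 °C. Buffer or medium: tetracycline-free induction medium containing charcoal-stripped FBS. Reagent: 1.0 µM final dexamethasone stimulus. Evaluation: nuclear versus cytoplasmic GR-EGFP signal, averaged per well. Signal: high-content fluorescence imaging after fixation.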
CHOP UPR activ = activators of apoptotic CHOP UPR arm, primary screen, cell-based, CHO-CHOP luciferase reporter, luminescence, uHTS | UPR activation; percent of tunicamycin response over DMSO baseline | activation, % at 10 µM | 330,000 compounds, 0.34% hits | AID 449763, 2010;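 active = at 10 µM dose, activation of 40% or more, normalized to positive control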;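 note: 100% = tunicamycin at 10 µg/mL and 0% = DMSO alone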
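Evaluation: % reporter activation, DMSO baseline versus tunicamycin full activation; System: CHO-CHOP luciferase reporter cell line; Input: 500 cells/well; Incubation: 6 h compound treatment, 37 °C; Measured by: Steady-Glo luciferase luminescence; Dosing: one dose, 10 µM in 0.5% DMSO; Buffer or medium: F12 medium, 10% FBS; Benchmarks: positive tunicamycin 10 µg/mL, negative DMSO alone.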
T cruzi repl = inhibitors of intracellular T. cruzi growth, primary screen, luminescence, NIH3T3 host cells | T. cruzi beta-gal in NIH3T3, 90 h | inhibition, % (test concentration not listed) | 300,000 compounds, 1.4% hits;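 active = mean inhibition across valid replicates above about 55%, limit read from the data; inconclusive = mean below that limit but half or more replicates reach it; inactive = mean below it, under half of replicates reach it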;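 note: signal also drops with host cell toxicity which is not excluded here; 0% = plate median of DMSO wells and 100% = zero luminescence signal; higher percent means less beta-gal luminescence so fewer parasites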
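System – NIH/3T3 host cells with β-galactosidase reporter T. cruzi · Doses – single 50 nL compound addition per well in DMSO · Reagent – 5000 T. cruzi trypomastigotes/well · Medium – Low-serum DMEM with 2% FBS · Timing – ≥90 h infection period, 3 h prior cell attachment · Evaluation – parasite load inhibition, % · Technique – GalScreen luminescence, 60 min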
Numbers without * were called inactive; ? = inconclusive; . = no result given.

SMILES	CHOP inhibitor	UPR XBP1 act	Lmaj promast	Dynein cargo inh	CHOP UPR activ	T cruzi repl
COc1ccc(C(=O)NCc2c(C)nn(Cc3ccccc3)c2C)cc1S(=O)(=O)N1CCOCC1	.	-2.2	.	.	-0.4	.
O=C(NCCO)c1cc([N+](=O)[O-])cc2c1C=Cc1ccccc1O2	3.0	-2.5	95.2*	-1.17	-0.8	54.2
CNC(=O)c1c(NC(=O)c2cccc(N3C(=O)CCC3=O)c2)sc2c1CCCC2	4.7	0.8	.	-1.15	2.0	-15.5
Cc1c(C(=O)Nc2ccc(Cl)cc2)c2ccccn2c1C(=O)c1ccc([N+](=O)[O-])cc1	55.6	-1.5	12.1	0.615	-0.2	65.5*
O=C(CSc1nnnn1C1CCCCC1)N1CCc2ccccc21	67.2	2.8	-3.2	-0.253	2.1	-7.9
CCCCC(=O)NC(c1ccc(N(CC)CC)cc1)c1ccc2cccnc2c1O (configuration not stated)	.	-1.6	.	.	3.5	68.1*
COc1ccc(-n2c(-c3ccc(Br)cc3)c[n+]3c2CCC3)cc1	1.4	-4.3	100.0*	-1.22	-1.5	40.8
COc1ccc(NC(=O)CSc2nnc(-c3cccs3)n2N)c(OC)c1	.	4.0	.	.	2.7	-13.2
CNC(=S)N1N=C(c2ccccc2)CC1c1ccccc1Cl (configuration not stated)	24.7	-1.7	2.1	3.16	-1.9	14.6
c1ccc(-c2ncc3c(ccc4ccccc43)n2)cc1	80.0*	-4.8	-6.0	-0.0295	-6.7	-15.6
COC(=O)c1ccc(COC(=O)c2ccc(SC)cc2OC)cc1	11.1	3.4	-8.1	0.869	5.3	3.0
O=C(COC(=O)CNS(=O)(=O)c1ccc(Br)cc1Cl)NC1CCCC1	.	-3.6	.	.	0.5	-3.2
Cc1sc2nc(SCc3ccc(C(=O)O)cc3)n(Cc3ccco3)c(=O)c2c1C	3.5	2.1	.	-0.814	-0.2	60.5*
Cc1sc2cc3c(c(C(=O)c4ccccc4)[n+]2c1C)-c1cccc2cccc-3c12	-19.3	.	100.5*	-1.08	.	73.8*
CCOc1ccc(N2C(=O)/C(=C\c3ccc(OC)c(O)c3)S(=O)(=O)C2c2cccc([N+](=O)[O-])c2)cc1 (configuration not stated)	1.5	-0.8	1.9	-1.13	0.1	.
COc1ccc(NC(=O)C2C3C=CC4(O3)C2C(=O)N(CCN2CCCCC2)C4C(=O)NC2CCCC(C)C2C)cc1 (configuration not stated)	.	0.2	.	.	-1.1	-3.4
COc1ccc2[nH]c(=O)c(CN(C(=O)c3ccccn3)c3ccccc3)cc2c1	-2.7	-1.0	99.8*	-0.367	3.8	-4.1
O=C(Nc1cccc(C(F)(F)F)c1)N1CCC(c2nc(-c3ccc(F)cc3)no2)CC1	90.9*	-0.7	4.2	1.14	4.3	52.7
Cc1cc(NC(=O)CC(C)(C)C)nc2c1c(=O)oc1ccccc12	74.1*	3.9	1.4	-1.45	3.0	42.3
COc1cccc(OC)c1C(=O)NC(=S)N1CCCCC1c1cccnc1 (configuration not stated)	.	-5.5	.	.	-2.9	51.3
Nc1cc(-c2ccc(Cl)cc2)nn1S(=O)(=O)c1cccc2nsnc12	80.5*	-1.9	19.9	1.15	-1.7	25.0
CCOC(=O)c1cc2c(=O)n3cccc(C)c3nc2n(C)c1=N	-19.3	.	97.7*	-0.812	.	.
CC1CN(c2ccc([N+](=O)[O-])c(NCCOc3ccc(Cl)cc3)c2)CC(C)N1 (configuration not stated)	.	11.9	.	.	5.8	25.5
CN(CC(=O)NCCc1ccccc1)Cc1ccco1	.	1.8	.	.	6.6	-3.0
Cc1nnsc1C(=O)NC1CCCc2c1cnn2-c1ccc(C(C)(C)C)cc1 (configuration not stated)	.	-4.2	.	.	5.8	56.4*
SMILES	CHOP inhibitor	UPR XBP1 act	Lmaj promast	Dynein cargo inh	CHOP UPR activ	T cruzi repl
CCN(CC)CCNC1=NCCn2c1cc1cc(OC)ccc12	17.5	0.1	95.9*	-0.569	0.7	49.9
CN(C)c1ccc(NS(=O)(=O)c2cc(Cl)ccc2Cl)cc1	19.1	1.1	63.6*	0.391	6.2	11.7
Nc1c(C(=O)c2ccccc2)sc(Nc2ccccc2)c1S(=O)(=O)c1ccccc1	13.6	3.8	94.8*	-0.616	0.7	55.5*
O=[N+]([O-])c1ccc(CN2CCOCCOCCN(Cc3ccc([N+](=O)[O-])cc3)CCOCC2)cc1	12.7	0.3	80.4*	-0.662	-1.6	30.5
CCOC(=O)C1CCCN(Cc2nc(CC3CC3)no2)C1 (configuration not stated)	-1.6	-2.4	.	-0.398	-1.3	-0.1
Cc1cc2c3c(c1C)C1(C(=O)N3C(C)(C)CC2C)C(C#N)=C(N)Oc2cc(O)ccc21 (configuration not stated)	39.3	-0.4	69.8*	-2.14	1.2	15.2
COc1ccc(N(C(=O)c2ccco2)C(C(=O)NC2CCCCC2)c2cccs2)cc1OC (configuration not stated)	8.8	-1.0	-1.3	0.378	-1.9	-5.7
CCCCn1c(=N)n(CC(=O)C(C)(C)C)c2ccccc21	10.1	-9.4	37.4	-0.424	-1.2	62.0*
COc1ccc(CC2(CO)CCN(Cc3cc4ccccc4o3)CC2)cc1	33.0	-1.3	78.7*	-0.688	-2.5	33.4
O=C(C[n+]1cccc(C(=O)N/N=C/c2cccc([N+](=O)[O-])c2)c1)c1ccccc1	.	-1.8	.	.	2.5	.
COc1ccc(S(=O)(=O)N2CCOCC2)cc1NC(=O)COc1ccc(C(C)=O)cc1OC	.	-1.7	.	.	1.5	.
Cc1ccc(/C=C/C(=O)c2ccc(C)cc2)cc1	-23.4	6.5	0.8	-1.59	3.2	-9.3
Cc1ccc(Cl)cc1N1CCN(C(=O)CSc2nnc3n2C(C)(C)Cc2ccccc2-3)CC1	81.1*	7.2	17.4	0.213	8.7	23.7
Cc1nn2c(N)c(C#N)cnc2c1-c1ccccc1	17.9	10.0	3.7	0.306	2.2	-6.1
COc1ccc(CCN(C(=O)C(F)(F)F)C(C(=O)NC2CCCC2)c2cccs2)cc1 (configuration not stated)	79.9*	-2.5	61.8*	3.31	0.2	14.5
CN1CCN(CCOc2cccc(Cl)c2)CC1	-7.3	1.5	10.1	0.634	1.5	35.9
CCOC(=O)c1oc2ccc(CNCCO)c(Cl)c2c1C	16.6	4.9	96.7*	0.178	3.5	10.3
COc1ccc(C(=O)Nc2ccc(NC(=O)c3cc(OC)c(OC)c(OC)c3)cn2)cc1	.	-2.2	.	.	3.3	14.3
COc1cccc(OCC(O)CN2CCC(CN3C(=O)c4cccc5cccc(c45)C3=O)CC2)c1 (configuration not stated)	45.4	-3.5	87.4*	-0.751	-0.6	62.8*
CCCCNC(=O)CSc1nc2ccc(Nc3nc(N4CCOCC4)nc(N4CCOCC4)n3)cc2s1	3.9	4.8	.	0.485	3.6	30.5
O=[N+]([O-])c1cc2c(cc1/C=N/n1c(-c3ccccn3)n[nH]c1=S)OCO2	11.8	.	52.8*	0.334	.	-11.3

Bioassay records (PubChem BioAssay)
